Test results reported in ChEMBL document CHEMBL3393022, “Ligand-induced conformational change of Plasmodium falciparum AMA1 detected using 19F NMR” (J Med Chem, 2014).
Active and inactive are the calls of the source. The calls are words filed in the database; no cut-off is given here. Residues, ends and D or L forms follow the SMILES beside them.

What was measured:
[1] = target: T1, Apical membrane antigen 1 (Plasmodium falciparum (isolate 3D7)) (UniProt Q7KQK5); assay: Binding affinity to Plasmodium falciparum 3D7 5F-Trp-tagged AMA1 assessed as downfield shifts of W110 peak by 19F-NMR spectroscopy in presence of R1/RON2L
T1 sequence (whole entry): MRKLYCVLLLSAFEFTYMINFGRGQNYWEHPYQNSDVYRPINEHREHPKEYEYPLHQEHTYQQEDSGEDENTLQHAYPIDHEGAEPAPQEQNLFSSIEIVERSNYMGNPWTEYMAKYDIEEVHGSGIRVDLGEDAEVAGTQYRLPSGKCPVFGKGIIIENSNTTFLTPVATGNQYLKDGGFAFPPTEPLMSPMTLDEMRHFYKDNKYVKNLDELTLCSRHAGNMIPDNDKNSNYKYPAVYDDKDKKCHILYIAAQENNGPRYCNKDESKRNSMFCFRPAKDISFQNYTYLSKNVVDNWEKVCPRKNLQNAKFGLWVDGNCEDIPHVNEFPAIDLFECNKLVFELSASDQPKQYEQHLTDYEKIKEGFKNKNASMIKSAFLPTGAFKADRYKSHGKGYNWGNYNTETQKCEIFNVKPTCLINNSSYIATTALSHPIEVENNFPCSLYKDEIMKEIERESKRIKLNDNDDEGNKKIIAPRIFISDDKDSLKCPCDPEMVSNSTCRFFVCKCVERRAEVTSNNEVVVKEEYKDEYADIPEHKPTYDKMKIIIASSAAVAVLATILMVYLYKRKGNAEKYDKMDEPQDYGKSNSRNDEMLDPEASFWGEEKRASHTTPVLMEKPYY

[2] = target: T2, Apical membrane antigen 1 (Plasmodium falciparum (isolate 3D7), UniProt Q7KQK5); assay: Binding affinity to Plasmodium falciparum 3D7 AMA1 (108 to 434) expressed in Escherichia coli BL21(DE3) by SPR analysis
T2 sequence (Q7KQK5 whole entry): T1 sequence (whole entry)
Summary of the method: (§1)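 SPR at 25 °C in PBS–0.1% Tween, flow 30 μL/min, with AMA1 immobilised on a GLC chip. Peptides were injected for 8 min at 50–3.125 nM, with 800 s dissociation. A lane without AMA1 and buffer or DMSO signals were subtracted. Regeneration used 0.85% phosphoric acid.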

[3] = target: Apical membrane antigen 1 (Plasmodium falciparum (isolate 3D7), UniProt Q7KQK5); assay: Binding affinity to Plasmodium falciparum 3D7 AMA1 373W insertion mutant expressed in Escherichia coli BL21(DE3) by SPR analysis
Summary of the method: as §1

[4] = target: Apical membrane antigen 1 (Plasmodium falciparum (isolate 3D7), UniProt Q7KQK5, F367W); assay: Binding affinity to Plasmodium falciparum 3D7 AMA1 F367W mutant expressed in Escherichia coli BL21(DE3) at 1 and 3 mM by SPR analysis
[5] = target: T1, Apical membrane antigen 1 (Plasmodium falciparum (isolate 3D7)); assay: Binding affinity to Plasmodium falciparum 3D7 5F-Trp-tagged AMA1 F367W mutant assessed as decrease in the W367 line width at 1 and 3 mM by 19F-NMR spectroscopy in presence of R1/RON2L
Summary of the method: (§2)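 5F-Trp-labelled 3D7 PfAMA1(108–434) F367W from E. coli BL21(DE3), induced with 1 mM IPTG for 3 h after glyphosate/Phe/Tyr/5F-Trp, refolded and purified into 20 mM phosphate pH 7.4. Small-molecule ligands were added from 100 mM stocks in H2O, ethanol or DMSO to 1 and 3 mM. 19F spectra: 2K scans, 8K complex points, 150 ppm sweep width, under 40 min, compared with free protein.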

[6] = target: T1, Apical membrane antigen 1 (Plasmodium falciparum (isolate 3D7)); assay: Binding affinity to Plasmodium falciparum 3D7 5F-Trp-tagged AMA1 F367W mutant at 1 and 3 mM by 19F-NMR spectroscopy in presence of R1/RON2L
Summary of the method: as §2

Q: Which Activity [1] does the source give for `CC[C@H](C)[C@H](NC(=O)[C@H](CCC(N)=O)NC(=O)[C@H](CCC(N)=O)NC(=O)[C@@H]1CCCN1C(=O)[C@@H]1CCCN1C(=O)[C@H](CO)NC(=O)[C@H](CCSC)NC(=O)[C@H](CCCNC(=N)N)NC(=O)[C@@H](NC(=O)[C@@H](NC(=O)[C@H](Cc1ccccc1)NC(=O)[C@@H](N)CS)[C@@H](C)O)[C@@H](C)O)C(=O)N[C@@H](CS)C(=O)O` (H-CFTTRMSPPQQIC-OH) here?
A: Its Activity is “Active”.

Q: And the Kd [2]?
A: Its Kd is 40000 nM.

Q: What does the source list for H-VFAEFLPLFSKFGSRMHILK-OH?
A: Kd [3]: 50 nM; Activity [1]: Active; Kd [2]: 23 nM; Kd [4]: 20 nM

Q: Which Activity [5] does the source give for `Cc1nc(N)sc1-c1ccc(N)cc1` here?
A: Its Activity is “Dose-dependent effect”.

Q: What about the Activity [1] of the same compound?
A: Its Activity is “Dose-dependent effect”.

Q: Which results are given for `Nc1cc(N)cc(-c2nc3ccccc3[nH]2)c1`?
A: Activity [5]: inactive; Activity [1]: Active; Activity [6]: Active

Q: With `Nc1ccc2nc(N3CCCCC3)[nH]c2c1` as the compound, how does the Activity [5] read?
A: Its Activity is “inactive”.

Q: What about the Activity [1] of the same compound?
A: The Activity was “Dose-dependent effect”.

Q: And the Activity [6]?
A: Its Activity is “Active”.
